Assay [1] has as its target Sigma 2 receptor. Description: Displacement of [3H]ditolylguanidine from sigma 2 receptor in Sprague-Dawley rat liver membrane. It is filed as cell membranes. (In general: Displacement assays read how much labelled ligand stays bound in the presence of the test substance.)
Assay [2] addresses Mu-type opioid receptor (Cavia porcellus) (UniProt P97266). As to the kind of experiment: Displacement of [3H]DAMGO from mu opioid receptor in guinea pig brain membrane at 10 uM. It is filed as cell membranes. An outline of the steps: (§1)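 Single-point screen: percent inhibition of radioligand binding to guinea pig brain membranes with test compound at 10 µM.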
Assay [3] is filed under the species Cavia porcellus. As to the kind of experiment: Displacement of [3H]MK-801 from NMDA receptor in guinea pig brain membrane at 10 uM. It is filed as cell membranes. An outline of the steps: as §1
Assay [4] concerns the target Kappa-type opioid receptor (Cavia porcellus, UniProt P41144). Description: Displacement of [3H]U-69593 from kappa opioid receptor in guinea pig brain membrane. It is filed as cell membranes.
Assay [5] has as its target Sigma non-opioid intracellular receptor 1 (Cavia porcellus, UniProt Q60492). As to the kind of experiment: Displacement of [3H](+)-pentazocine from sigma 1 receptor in guinea pig brain membrane. It is filed as cell membranes.
Assay [6] deals with Mu-type opioid receptor (Cavia porcellus, UniProt P97266). As to the kind of experiment: Displacement of [3H]DAMGO from mu opioid receptor in guinea pig brain membrane. It is filed as cell membranes.
In assay [7] the target is Sigma non-opioid intracellular receptor 1 (Cavia porcellus) (UniProt Q60492). Description: Selectivity for guinea pig sigma 1 receptor over rat sigma 2 receptor.
Assay [8] can be described thus: Displacement of [3H]MK-801 from NMDA receptor in guinea pig brain membrane. It is filed as cell membranes, Cavia porcellus.
The target in assay [9] is Kappa-type opioid receptor (Cavia porcellus) (UniProt P41144). Description: Displacement of [3H]U-69593 from kappa opioid receptor in guinea pig brain membrane at 10 uM. It is filed as cell membranes. In outline:
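Single-concentration test reported as percent inhibition of [3H]-U-69593 binding to guinea pig brain membranes. All experiments run in triplicate. Glass fibre filters presoaked 2 h at 4 °C in 0.5% polyethylenimine, then harvested by filtration. Bound radioactivity counted by liquid scintillation at 66% counting efficiency.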

SMILES strings stand for the structures.

Chain of Sigma non-opioid intracellular receptor 1 (Q60492 whole entry): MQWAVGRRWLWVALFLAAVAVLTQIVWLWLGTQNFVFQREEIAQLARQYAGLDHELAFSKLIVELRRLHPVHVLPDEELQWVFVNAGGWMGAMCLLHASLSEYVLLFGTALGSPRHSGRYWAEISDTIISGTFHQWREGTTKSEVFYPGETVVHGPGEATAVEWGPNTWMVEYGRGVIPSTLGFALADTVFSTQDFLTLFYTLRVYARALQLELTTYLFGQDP
Chain of Mu-type opioid receptor (P97266 whole entry): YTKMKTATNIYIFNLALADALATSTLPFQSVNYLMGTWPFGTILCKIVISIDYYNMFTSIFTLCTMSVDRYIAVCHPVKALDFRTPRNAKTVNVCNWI
Chain of Mu-type opioid receptor (Cavia porcellus) (P97266 whole entry): as above
Chain of Kappa-type opioid receptor (P41144 whole entry): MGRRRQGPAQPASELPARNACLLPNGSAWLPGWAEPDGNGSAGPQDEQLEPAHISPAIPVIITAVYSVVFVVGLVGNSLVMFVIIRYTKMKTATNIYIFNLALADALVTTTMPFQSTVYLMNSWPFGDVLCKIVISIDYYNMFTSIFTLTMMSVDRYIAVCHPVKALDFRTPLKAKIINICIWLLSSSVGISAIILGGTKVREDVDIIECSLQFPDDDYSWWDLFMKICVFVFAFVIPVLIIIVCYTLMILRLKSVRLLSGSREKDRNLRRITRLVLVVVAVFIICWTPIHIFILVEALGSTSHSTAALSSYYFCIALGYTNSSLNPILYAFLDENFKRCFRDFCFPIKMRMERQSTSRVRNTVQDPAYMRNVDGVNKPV
Chain of Sigma non-opioid intracellular receptor 1 (Cavia porcellus) (Q60492 whole entry): as the sequence (Q60492 whole entry) above
Chain of Kappa-type opioid receptor (Cavia porcellus) (P41144 whole entry): as the sequence (P41144 whole entry) above

As to `CCCCN1CC2CCC(O)C1CN2Cc1ccccc1` (centres undefined), the Ki is 447 nM in assay [1], 1600 nM in assay [4] and 23.4 nM in assay [5]. The inhibition in [2] was 37.9%; in assay [3] it was 52.3%.

Consider `O[C@@H]1CCC2CN(CCc3ccccc3)C1CN2Cc1ccccc1` (some centres undefined), for which the Ki amounted to 4960 nM in assay [6], 343 nM in assay [1], 2460 nM in [4] and 33.3 nM in assay [5]. The compound further returned an inhibition in [3] of 21.9%.

On to `COC1CCC2CN(CCc3ccccc3)C1CN2Cc1ccccc1` (centres undefined), for which the Ki in [1] was 297 nM; in [4], 5020 nM; in assay [5], 76 nM. Also, the inhibition came to 68.6% in assay [2] and 50.5% in assay [3].

With `CN1CC2CCC(O)C1CN2Cc1ccccc1` (single isomer, unassigned; form 1) [listing 1 of 2 here], the figures for the Ki in assay [1] and in assay [5] were 2890 nM and 4970 nM, respectively.

As for `CN1C[C@@H]2CC[C@@H](OCc3ccccc3)[C@H]1CN2Cc1ccccc1`, the results for the Ki in [1], in assay [4] and in assay [5] were 30.4 nM, 585 nM and 16.2 nM, respectively. For the same compound, the results for the inhibition in assay [2] and in assay [3] were 70.4% and 0%, respectively.

For the compound `CCCCN1CC2CCC(OC)C1CN2Cc1ccccc1` (centres undefined), the Ki in assay [1] worked out at 219 nM; in [4], 157 nM; in assay [5] it was 13.2 nM. For the same compound, the inhibition turned out to be 37.4% in [2] and 55.5% in assay [3]. Further, the Selectivity ratio in assay [7] worked out at 16.

In the case of `c1ccc(CCN2CC3CCC(OCc4ccccc4)C2CN3Cc2ccccc2)cc1` (centres undefined), the figures for the Ki in assay [1], in [4] and in assay [5] were 628 nM, 2230 nM and 175 nM, respectively. In addition, the inhibition was 34.8% in assay [2] and 16.4% in [3].

For `OC1CCC2CN(CCc3ccccc3)C1CN2Cc1ccccc1` (single isomer, unassigned), the Ki in assay [6] worked out at 4050 nM; in [1], 588 nM; in assay [4], 1290 nM; in assay [5] it was 29.5 nM. This compound also gave an inhibition in assay [3] of 20.6%.

The compound `c1ccc(C2(N3CCCCC3)CCCCC2)cc1` [PHENCYCLIDINE] yielded a Ki in assay [8] of 28 nM.

For `CN1CC2CCC(O)C1CN2Cc1ccccc1` (single isomer, unassigned; form 2) [listing 1 of 2 here], the results for the inhibition in [2], in assay [3] and in assay [9] were 8.5%, 21% and 12.6%, respectively.

Consider `CN1CC2CCC(O)C1CN2Cc1ccccc1` (single isomer, unassigned; form 1) [listing 2 of 2 here], for which the figures for the inhibition in assay [2], in assay [3] and in [9] were 4.7%, 13.7% and 13.2%, respectively.

`CN[C@]1(c2ccccc2Cl)CCCCC1=O` [ESKETAMINE] yielded a Ki in [8] of 108 nM. This counts as sub-micromolar.

Consider `COC1(OC)CC[C@H]2CN(C)[C@@H]1CN2Cc1ccccc1`, for which the inhibition constant (Ki) in [1] was 1830 nM; in [4], over 10000 nM; in [5], 3500 nM. The values for the inhibition in [2] and in assay [3] were 27.6% and 44.3%, respectively.

Regarding `CN1CC2CCC(O)C1CN2Cc1ccccc1` (single isomer, unassigned; form 2) [listing 2 of 2 here], the values for the Ki in assay [1] and in assay [5] were 4180 nM and 2400 nM, respectively.

Turning to `CCCCN1CC2CCC(OCc3ccccc3)C1CN2Cc1ccccc1` (centres undefined), the inhibition constant Ki in assay [6] amounted to 3320 nM; in assay [1], 820 nM; in assay [4] it was 1110 nM; in assay [5], 39.5 nM. The same compound registered an inhibition in assay [3] of 21.5%. In assay [7], the Selectivity ratio came out at 21.

For the compound `CO[C@@H]1CC[C@H]2CN(C)[C@@H]1CN2Cc1ccccc1`, the Ki in assay [1] was 327 nM; in [4] it was 3590 nM; in assay [5], 1350 nM. Moreover, the inhibition in assay [2] is 21.5%; in assay [3] it was 8.7%.

By Ki is commonly meant the dissociation constant of the complex between target and ligand, obtained from inhibition or displacement. A high value points to a looser hold on the target. The term inhibition denotes the relative decrease from the control value, in per cent.
